Activity data for 16 molecules are collected here from ChEMBL document CHEMBL4130516, “Immunomodulatory Polyketides from a Phoma-like Fungus Isolated from a Soft Coral” (J Nat Prod, 2017).

SMILES strings stand for the structures. The source made the active and inactive calls. The rule behind the calls is not given here.

The subject of one data set is A549. In words: Cytotoxicity in human A549 cells assessed as reduction in cell viability at 30 uM incubated for CellTiter-Blue cell viability assay. The data set is classed as functional, cell-based. A digest of the protocol:
(§1)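 Cells were treated with compounds at 30 μM for 48 h at 37 °C in 5% CO2. Media were DMEM + 10% FBS for A549, HCT116 and MCF-7, and MEM for DAOY. Adriamycin was the positive control. Relative viability was read by CellTiter-Blue at 530/590 nm.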
A general note: The colour change of resazurin is a common sign of viable cells or microbes.

For a further data set, the system named is HCT-116. In words: Cytotoxicity in human HCT116 cells assessed as reduction in cell viability at 30 uM incubated for CellTiter-Blue cell viability assay. The data set is classed as functional, cell-based. A digest of the protocol:
as §1

A further data set has as its system MCF7. In words: Cytotoxicity in human MCF7 cells assessed as reduction in cell viability at 30 uM incubated for CellTiter-Blue cell viability assay. It is filed as functional, cell-based. In a few lines: as §1
The next data set relates to Daoy. In words: Cytotoxicity in human DaOY cells assessed as reduction in cell viability at 30 uM incubated for CellTiter-Blue cell viability assay. It is filed as functional, cell-based. In a few lines:
as §1

Data set [1] deals with Splenocyte. Description: Induction of apoptosis in Con A-stimulated C57BL/6 mouse splenocytes at 3 uM by flow cytometry. It is filed as cell-based. A digest of the protocol: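 C57BL/6 mouse splenocytes (2 × 10^6 cells/mL) were incubated with compounds at 3 μM for 24 h, with Con A (5 μg/mL) as positive control. Cells were washed with PBS and immediately analysed for apoptosis by flow cytometry.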
In general terms: A flow cytometer gives signals particle by particle.

Data set [2] concerns Splenocyte. In words: Immunomodulatory activity in Con A-stimulated C57BL/6 mouse splenocytes assessed as increase in CD3+T cell proliferation at 3 uM by PE-CD3 staining based flow cytometry. The data set is classed as functional. In a few lines: (§2)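 C57BL/6 mouse splenocytes, Con A-stimulated (Con A 5 μg/mL as control), were incubated with compounds at 3 μM for 24 h. Cells were stained with PE-CD3, FITC-CD4 and PerCP/Cy5.5-CD8. Flow cytometry gave the percentage of CD3+, CD4+ and CD8+ T cells and the CD4+/CD8+ ratio. Values are means ± SD, n = 3.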

The test system of data set [3] is Splenocyte. Description: Immunomodulatory activity in C57BL/6 mouse splenocytes assessed as increase in CD3+T cell proliferation at 3 uM by PE-CD3 staining based flow cytometry. It is filed as functional.
The test system of data set [4] is Splenocyte. Description: Immunomodulatory activity in Con A-stimulated C57BL/6 mouse splenocytes assessed as increase in ratio of CD4+/[…] cells at 3 uM by PE-CD3 staining based flow cytometry. The data set is classed as functional, cell-based. In a few lines:
as §2

With `C[C@@]1(O)CC[C@H]2[C@@H](C=C[C@@]3(C)OC(=O)C[C@H](O)[C@]23C)C1`, the result in the data set with A549, with HCT-116, with MCF7, with Daoy, in the data set on Splenocyte [2] and in the data set on Splenocyte [3] was inactive. Further, the Activity result with Splenocyte [1] is on record as “Non-Toxic”. For the same molecule, the result with Splenocyte [4] was Active.

In the case of `C[C@H]1CC[C@H]2[C@@H](C=C[C@@](C)(O)[C@]2(C)C(=O)O)C1`, the result with A549, in the data set on HCT-116, in the data set on MCF7 and in the data set on Daoy was inactive. In addition, the Activity entry in the data set on Splenocyte [1] is “Non-Toxic”. Further, the result in the data set on Splenocyte [2] and with Splenocyte [3] was Active.

On to `C[C@H]1CC[C@H]2C(=C[C@@H](O)[C@@](C)(O)[C@]2(C)C(=O)CCO)C1`, for which the result in the data set with A549, in the data set on HCT-116, with MCF7, in the data set on Daoy, with Splenocyte [2] and with Splenocyte [3] was inactive. Moreover, the Activity result with Splenocyte [1] is recorded as “Non-Toxic”.

With `C[C@H]1CC[C@H]2[C@H](C1)[C@@H](O)[C@@H]1O/C(=C\C=O)[C@@]2(C)[C@]1(C)O`, the outcome in the data set with A549, in the data set with HCT-116, in the data set on MCF7 and in the data set on Daoy was inactive. In addition, the Activity entry in the data set with Splenocyte [1] is on record as “Non-Toxic”.

For `CC(=O)OCCC(=O)[C@]1(C)[C@H]2CC[C@H](C)C[C@@H]2C=C[C@@]1(C)O`, the outcome in the data set with A549, in the data set on HCT-116, in the data set on MCF7, in the data set on Daoy, in the data set on Splenocyte [2] and in the data set on Splenocyte [3] was inactive. In the data set on Splenocyte [1], the Activity result is recorded as “Non-Toxic”. Moreover, in the data set on Splenocyte [4], the result was Active.

As for `C[C@@]1(O)CC[C@H]2[C@@H](C=C[C@]3(C)OCC[C@H](O)[C@]23C)C1`, the result with A549, with HCT-116, in the data set with MCF7, with Daoy, in the data set on Splenocyte [2] and in the data set with Splenocyte [3] was inactive. Also, in the data set with Splenocyte [1], the Activity entry is on record as “Non-Toxic”.

Turning to `CC(=O)[C@]1(C)[C@H]2CC[C@H](C)C[C@@H]2[C@H](Cl)[C@@H](O)[C@@]1(C)O`, the outcome in the data set on A549, in the data set on HCT-116, with MCF7 and in the data set with Daoy was inactive. Besides, the Activity result in the data set on Splenocyte [1] is on record as “Non-Toxic”.

Take `C[C@@]1(O)CC[C@H]2[C@H](C1)[C@@H]1O[C@@H]1[C@@]1(C)OC(=O)CC[C@]21C`: the result with A549, in the data set on HCT-116, with MCF7 and in the data set with Daoy was inactive. Moreover, the Activity entry in the data set on Splenocyte [1] is on record as “Non-Toxic”.

For `CC(=O)[C@@]1(C)C(C)=C[C@H](O)[C@H]2C[C@](C)(O)CC[C@@H]21`, the outcome with A549, in the data set with HCT-116, with MCF7 and with Daoy was inactive. Also, in the data set with Splenocyte [1], the Activity result is on record as “Non-Toxic”. Also, the result in the data set with Splenocyte [4] was Active.

For `C[C@H]1CC[C@H]2[C@@H](C=C[C@@](C)(O)[C@]2(C)C(=O)CCO)C1`, the result with A549, in the data set with HCT-116, with MCF7 and with Daoy was inactive. In the data set with Splenocyte [1], the Activity result was “Non-Toxic”. Further, the result in the data set on Splenocyte [2] and in the data set with Splenocyte [3] was Active.

With `CC(=O)OCCC(=O)[C@]1(C)[C@H]2CC[C@H](C)C[C@@H]2[C@H](Cl)[C@@H](O)[C@@]1(C)O`, the outcome in the data set on A549, with HCT-116, in the data set with MCF7 and with Daoy was inactive. Further, the Activity result in the data set on Splenocyte [1] is listed as “Non-Toxic”.

As to `C[C@H]1CC[C@H]2[C@H](C1)[C@H](Cl)[C@@H](O)[C@@](C)(O)[C@]2(C)C(=O)CCO`, the result in the data set on A549, with HCT-116, in the data set on MCF7, in the data set on Daoy, in the data set on Splenocyte [2] and in the data set with Splenocyte [3] was inactive. In addition, in the data set with Splenocyte [1], the Activity entry was “Non-Toxic”. Also, in the data set with Splenocyte [4], the outcome was Active.

As to `CC(=O)OCCC(=O)[C@]1(C)[C@H]2CC[C@@](C)(O)C[C@@H]2C=C[C@@]1(C)O`, the outcome with A549, with HCT-116, in the data set with MCF7 and in the data set on Daoy was inactive. For the same molecule, the Activity result with Splenocyte [1] is on record as “Non-Toxic”.

`C[C@@]1(O)CC[C@H]2[C@](O)(C1)[C@@H]1O[C@@H]1[C@@]1(C)OC(=O)CC[C@]21C`: the result in the data set with A549, with HCT-116, with MCF7 and in the data set on Daoy was inactive. For the same molecule, in the data set on Splenocyte [1], the Activity result is “Non-Toxic”. Further, the outcome with Splenocyte [2] and in the data set on Splenocyte [3] was Active.

For the molecule `CC(=O)[C@]1(C)[C@H]2CC[C@@](C)(O)C[C@@H]2C=C[C@@]1(C)O`, the outcome in the data set with A549, with HCT-116, in the data set on MCF7, in the data set on Daoy, with Splenocyte [2] and in the data set on Splenocyte [3] was inactive. Moreover, the Activity entry in the data set with Splenocyte [1] is listed as “Non-Toxic”.

`C[C@@]1(O)CC[C@H]2[C@@H](C=C[C@@]3(C)OC(=O)CC[C@]23C)C1`: the outcome in the data set on A549, in the data set on HCT-116, with MCF7, in the data set on Daoy, in the data set on Splenocyte [2] and in the data set on Splenocyte [3] was inactive. Further, the Activity entry with Splenocyte [1] is on record as “Non-Toxic”.
